In the EternaBench riboswitch data:

Test system: MS2 coat protein
Assay: apparent Kd, MS2 coat protein; higher = weaker binding; RNA-MaP array; FMN 200 µM where present
Method in brief: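 SNAP-549-labelled MS2 coat protein, doubled from 0.7 or 1.5 nM to 3 µM, was titrated over designs transcribed by stalled E. coli RNA polymerase on Illumina sequencing-chip clusters. Titrations were run without and then with constant ligand in 100 mM Tris-HCl pH 7.5, 80 mM KCl, 4 mM MgCl2, BSA, DTT, yeast tRNA and Tween-20. The apparent Kd is the median of filtered per-cluster fits to green signal normalised to red-channel RNA signal and control-cluster median Fmax.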

[1] = designed as: OFF switch for flavin mononucleotide, no ligand
[2] = ligand present: flavin mononucleotide, designed as: OFF switch for flavin mononucleotide
[3] = designed as: ON switch for flavin mononucleotide, no ligand
[4] = ligand present: flavin mononucleotide, designed as: ON switch for flavin mononucleotide

Sequence	apparent Kd [1] [nM]	apparent Kd [2] [nM]	apparent Kd [3] [nM]	apparent Kd [4] [nM]
CUAUAUAAUACCUCAUGUACAUGAGGAUCACCCAUGUUAACUUAGGAUAUAUUUAUAUUGAUAGAGUAGAAGGAAGUACUAUUU	15.8	13.8		
GCCGUGUUAGGAUAUUAAAGACCUGCGCCAAACGCAGGAAGUAAGAAGGAACAUGAGGAUCACCCAUGUGUCCG	17.2	14.5		
AAUCCACAUGAGGAUCACCCAUGUGAGGAUAUGAUACUAUGUACUUCGGUACAUAGUAUCAGAAGGCACAGGUC	23.6	51.6		
UACUACGCAGGAUAUACAUGAGGAUCACCCAUGUGUCUGCGAUAGGCACGUGAUAUCCGUAGAAGGGUGUAGAU	30.4	79.5		
AAAAAACAUGAGGAUCACCCAUGUAAAAAUAUGGGAGGAUAUUCAAACACGAAAGUGAAAGAAGAAGGCCUAAAAA			66.6	23.3
ACAUGAGGAUCACCCAUGUCACUUUUACAUGGGUAUAUAAGCGAGGAUAUGCAUAUACCCUGGGUGCAGAAGGCGCUUUUUUAA	74.5	105		
UACUCGUGUGAGAAGGGACGUAUCUCCAUGAGGGCAGGGCUAUUAGAGAAGUCAGGAUAUCACAUGAGGAUCACCCAUGUGACG	8.26	10.8		
AUUAAACAUGAGGAUCACCCAUGUAAUAUUAUGGGAGGAUAUGCGAAUUUAAUUAAUUAAGCAGAAGGCCUAAUUA			108	19
GGGAUGUGAGGAUAUACAUGAACUAUCCACUGUGCUGGGCCACAUGAGGAUCACCCAUGUAGAAGGUACGCCCA	66.2	168		
GUUUCGUGAGGAUAUGUGGCUUCGAUCGUGCGAAAAAGGCUACAGAAGGCACAUGAGGAUCACCCAUGUUCCUC	119	568		
UCCUUCUGUUGAGGAUAUGUAAGACAGCGGCUGCUAUUGCGGCACGCUGAUACAGAAGGCAACAUGAGGAUCACCCAUGUUCAA	26.4	205		
CAUGUCCUCACAGGAUAUGCUGGACUUUGUCCAGCAGAAGGGUGAACAUGAGGAUCACCCAUGUUGUGGACAUGUAUAUUUAAG			228	575
CGAAAAUUUCAGAAGGACCGAUUCCACAUGAGGAUCACCCAUGUCGAUGGUAGGAUAUGGAGUUGUGGACAGGGCGGAUGUACC			72.1	8.92
GGAUCGAAUGUGAGGAUAUACCUAUGGAAACAUAGGUAGAAGGCACAUGAGGAUCACCCAUGUCCUAACGGUCC	419	456		
GCCGGCUAAUGAGGAUAUGGCACCUUAUUGGUGCCAGAAGGCAUGUCAAUUGACAUGAGGAUCACCCAUGUAUUAUAGUUGGCG			422	115
UGGUACUAGGGAGGAUAUGGGAAGAUACAUGAGGAUCACCCAUGUUUAAGAAUGCCGAGAGGCAACUAGAAGGGCCUAGUACCU			804	280
AGCUGGUGACAGCAUCCAUCAAAACAUGAGGAUCACCCAUGUAGAAGGCUGUACGGUUACCGUACAGAGGAUAUACAUAGAUGG	10.4	14.9		
GCUUCCGCAUGAGGAUAUUGUUAAGGGACGGGACCUCAUGACCCACAUGAGGAUCACCCAUGUGGCGAGAAGGCGUGUAGAGCG	10.1	32.7		
UUAGGAUGUGAAGGAUAUGCCGAGUUAAGCCCAGCAGAAGGUUACAUACCUUUUGAUACAUGAGGAUCACCCAUGUUCUAAGAU			41.6	28.3
GGAUGAGAAACUCAUCCAUAACGAACAUGAGGAUCACCCAUGUAGGAUAUGCUACUCAAAGAGUAGCAGAAGGACAUGUGCCUU	29.8	259		
GAGUGACAUGAGGAUCACCCAUGUGAGGAUAUCGGACGGACCAAAUUAACAAUAUUUGCGAGAAGGCACAUCGG	88.5	130		
AAUAUGUUGCAGAAGGUUAUUUUUAUAACGAUCCACUUGACAUGAGGAUCACCCAUGUAAUUGAUGAAGGAUAUGCAAUAUAUU	6.69	6.69		
GGGUACAUCGGAGGAUAUCAUGUAAAUACAUGAGGAUCACCCAUGUCGAUGGAGACAUCGCAGAUUGAGAAGGCCGAUGUACCG			28	5.26
GCGAGCAUACAGAAGGGAUCGUCGUAGCGGCUGUCAGGAUAUGUAGCUUGGCCUAAACAUGAGGAUCACCCAUGUAUAAUGCUA			175	21
AAAAAACAUGAGGAUCACCCAUGUCAGGAUAUGAAAAAAAAAAAAAAAAAAAAAAAAAUCAGAAGGGACAAAAA	66.4	36.1		
UUUUAACAUGAGGAUCACCCAUGUGAGGAUAUCGAAAUUUAUAUUAAUAUUUAUAUUACGAGAAGGCACAUUUU	81.6	82.4		
GUCGUGUGAGGAUAUGAUUUUUAGGCGGGAUUGCGACUGCUUCAGAAGGCACAUGAGGAUCACCCAUGUAUGAA	11.3	38.8		
ACUGACAUGAGGAUCACCCAUGUCUUGAAUAGGUCAAAUUCACAGGAUAUGCACGAGGACAGAGUGCAGAAGGGUGAUGCAAUG			47.7	11.7

Sequence	apparent Kd [1] [nM]	apparent Kd [2] [nM]	apparent Kd [3] [nM]	apparent Kd [4] [nM]
AGAUGUGAACAUGAGGAUCACCCAUGUGACUAGGUUUAUUUCAGAAGGCAUUUAUAGAGAUUAUAUGAGGAUAUGAAGUUUUAA			12.4	6.45
CCGGUGUCAGGAUAUACGCCAACCACUGAAAAGGUAUGGGCGUAGAAGGGACAUGAGGAUCACCCAUGUCAGUC	22.8	36.3		
CUCAAGUCAGGAUAUCCAGCUGUGUUCCGGGACUCGUAGUUGGAGAAGGGACAUGAGGAUCACCCAUGUCAGCC	32.3	67.8		
CACCGUUAAGGAGGAUAUCGUACAUGAGGAUCACCCAUGUAAUAAAUGAGAAUUUCGGAUGUAUGCGAGAAGGCCUAAAUCGGC	49.5	42		
ACGCACGGAGGAUAUACAUGAGGAUCACCCAUGUCGGUGUAUUUUCGGCCAAAAUUUUGUAGAAGGCUGUCGUG	222	526		
UUUUAACAUGAGGAUCACCCAUGUGAGGAUAUCGAAAUUUAUAUUAAUAUUUUUAAUUCGAGAAGGCACAUUUU	116	118		
GCAGCGCCUGACAUGAGGAUCACCCAUGUUAGAUUGUUAAGUCAGGAUAUAGUCUAGAAACUAGACUAGAAGGGAUAUGCUGCU			15	8.03
AACUAAGUAUUAAUGGUGUCUGACAGAAGGCAAUAGAAUGAGACCGACAUGAGGAUCACCCAUGUUGAGGAUAUGUCUAGCUAC	6.33	7.27		
GCCAUCGCAUGAGGAUAUGCUCCGGUUUCCGGAGCAGAAGGCAUGUCAUAAGACAUGAGGAUCACCCAUGUAGUUAAGAUGGCA			715	33.6
CGAAAUGAUAGAGGAUAUGUUUUACAUGAGGAUCACCCAUGUGUACAUGGAUUAAUAUAUAAGUAACAGAAGGCUAUUCAAUCG	18.6	17.3		
UAUAAAACAUAGGAUAUCGAAAUUAUCAUUUAACGAGAAGGAUGAACAUGAGGAUCACCCAUGUGGUAUCAUGG	392	518		
UCAAGUAUGUAGGAUAUCGAUGUCUGCGGACAUCGAGAAGGACGUACAUGAGGAUCACCCAUGUAACUUGCAUG	107	79.4		
AAUUAUUUACAGAAGGAGUUAAAAGGAGUAUUACUAGGAUAUGUUCACAUGAGGAUCACCCAUGUCAUAUUGGGAUUUAUUUUU	22.5	22.6		
AAGAAACACGUGGAGUUAUUCGGGUAGGAUAUCUACGACCUGAUCGACAUGAGGAUCACCCAUGUAGAGAAGGGCCCAUCUCCU	6.65	8.87		
UUAUUAGGACAGAAGGGUAGACAUGAGGAUCACCCAUGUAAUAUAAGGUGCAGGAUAUGUAAUAAUUGAGAUUCAUCAUUUUGC			198	142
AUUAGACAUGAGGAUCACCCAUGUAGGCAGUCAUGAGGAUAUGGACAAGGUGCUCAAGGUCCAGAAGGCAUACGCC			29.3	18.5
GUUAUAGGAGGAUAUACAUGAGGAUCACCCAUGUCUCAUCCAUGGCAACGAACCUAUUGUAGAAGGCUUGAAGA	28.9	113		
AGAAACUACGAGAAGGACAUGUGGUCCAAAAUAAACAUGAGGAUCACCCAUGUAGGAUAUCGUAGUUUCAGGAUCGUGAGAUCA	260	12.3		
AAAUAGCGAGGAUAUACAUGAGGAUCACCCAUGUGGACUGAUGUCGCAUGAUUCAGUGGUAGAAGGUGCUCAAA	90.4	127		
UUCAUGUGAGGAUAUGCGGCACCAGGUGGGCCUGGCGCUGAGCAGAAGGCACAUGAGGAUCACCCAUGUGCUCC	29.7	56.7		
CAUACACAUGAGGAUCACCCAUGUGAGGAUAUGCGUACGUUGUCCGUAGGCGACGUGCGCAGAAGGCGCGUGUU	56.9	48.3		
CAGUUCUGAGGAUAUCCACCCUCCUACAUGAGGAUCACCCAUGUUUCCCUCUGGGUUUUCGGAGAAGGCAGUUAUC	44.7	79.6		
AGUUACAGGAUAGGAUAUGGCGUGACAUGGCUGCCAGAAGGAUCCUCGGGAACAUGAGGAUCACCCAUGUGACCGUGUCGAGUC			126	170
GAACAUGUCCGAGGAUAUCUGAGAUCAUUUUCAAGAGAAGGCGGACAUGAGGAUCACCCAUGUCUCUCCUCAUCAACUCCAAAU	6.95	38.5		
AUCAGCUCGUCAGGAUAUACGUCACUGCGUCAGCAGUGUGGUAAGAUAACAUGAGGAUCACCCAUGUAGAAGGGACGAGCUGAU	7.29	13.1		
AGGUGUCCUGAGAAAUUUCUCCACAUGAGGAUCACCCAUGUAGAGGAUAUCGACGCUGUGCGGUUCGAGAAGGCUACACUAAUU	6.54	22.7		
UUAGUGGUAGGAUAUCACCCAGGUUACAUGAGGAUCACCCAUGUGACUCAGCAGGCCAAGUGAGAAGGGCUGCUCC	22.3	20		
